# Source: ChEMBL document CHEMBL4382263, “Spirostaphylotrichin X from a Marine-Derived Fungus as an Anti-influenza Agent Targeting RNA Polymerase PB2” (J Nat Prod, 2018)
# pIC50, pKd: −log10 of the molar value. Active and inactive are the calls of the source. The rule behind the calls is not given here.
# Experiments:
# [1] = test system: Influenza A virus (A/Puerto Rico/8/1934(H1N1)); test: Inhibition of RNA-dependent RNA polymerase in Influenza A virus (A/PR/8/34(H1N1)) infected in human 293T cells assessed as reduction in viral RNA level at 10 uM measured at 3 and 6 hrs post infection by RT-PCR method; format: cell-based
# Cynodon dactylon = test: Inhibition of seed germination in Cynodon dactylon at 100 ug/ml after 7 days; format: functional, organism-based
# How it was run: (§1)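 Ten surface-sterilised seeds per well on agar. Test solution at 100 μg/mL in 5% EtOH added; three wells per sample. Incubated at 20 °C, 12:12 h photoperiod, 7 days; germination scored.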
# Arabidopsis thaliana = test: Inhibition of seed germination in Arabidopsis thaliana at 100 ug/ml after 7 days; format: functional, organism-based; how it was run: as §1
# ACHN = test: Cytotoxicity against human ACHN cells by MTT assay; format: functional, cell-based
# 786-0 = test: Cytotoxicity against human 786-O cells by MTT assay; format: functional, cell-based
# OS-RC-2 = test: Cytotoxicity against human OS-RC2 cells by MTT assay; format: functional, cell-based
# HepG2 = test: Cytotoxicity against human HepG2 cells by MTT assay; format: functional, cell-based
# SGC-7901 = test: Cytotoxicity against human SGC7901 cells by MTT assay; format: functional, cell-based
# Escherichia coli = test: Antibacterial activity against Escherichia coli ATCC 25922; format: functional
# Staphylococcus aureus = test: Antibacterial activity against Staphylococcus aureus subsp. aureus Rosenbach ATCC 25923; format: functional
# [2] = test system: Erysipelothrix rhusiopathiae; test: Antibacterial activity against Erysipelothrix rhusiopathiae ATCC 19414; format: functional
# [3] = Antibacterial activity against Pasteurella multocida subsp. multocida ATCC 43137; format: functional
# Influenza A virus H3N2 = test: Antiviral activity against Influenza A virus (A/Aichi/2/68(H3N2)) infected in MDCK cells assessed as reduction in virus-induced cytopathic effect by MTT assay; format: functional, organism-based; settings: A/Aichi/2/1968(H3N2)
# How it was run: (§2)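 MTT-based cytopathic-effect reduction assay in MDCK cells. Run in triplicate; IC50 reported as mean ± SD.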
# [4] = Cytotoxicity against MDCK cells by MTT assay; format: cell-based, Canis lupus familiaris; settings: dog
# How it was run: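 MDCK viability measured by MTT at concentrations up to 200 μM. Run in triplicate; CC50 reported.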
# Influenza A virus [5] = test: Antiviral activity against Influenza A virus (A/FM-1/1/47(H1N1)) infected in MDCK cells assessed as reduction in virus-induced cytopathic effect by MTT assay; format: functional, organism-based; settings: A/Fort Monmouth/1/1947(H1N1); how it was run: as §2
# Influenza A virus [6] = test: Antiviral activity against Influenza A virus (A/PR/8/34(H1N1)) infected in MDCK cells assessed as reduction in virus-induced cytopathic effect by MTT assay; format: functional, organism-based; settings: A/Puerto Rico/8/1934(H1N1); how it was run: as §2
# Influenza A virus [7] = test: Antiviral activity against Influenza A virus isolate 690 (H3) infected in MDCK cells assessed as reduction in virus-induced cytopathic effect by MTT assay; format: functional, organism-based; how it was run: as §2
# Influenza A virus [8] = test: Antiviral activity against Influenza A virus (A/PR/8/34(H1N1)) infected in MDCK cells assessed as reduction in plaque formation after 72 hrs by crystal violet staining based assay; format: functional, organism-based; settings: A/Puerto Rico/8/1934(H1N1)
# How it was run: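 MDCK monolayers infected with PR8 at MOI 0.005 for 1 h at 37 °C. Overlay of serum-free MEM with serially diluted compound, 2% microcrystalline cellulose and 1.5 μg/mL trypsin. After 72 h, cells fixed and stained with 4% paraformaldehyde/2% crystal violet for 20 min; plaques assessed.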
# Influenza A virus [9] = test: Antiviral activity against Influenza A virus (A/PR/8/34(H1N1)) infected in MDCK cells assessed as reduction in viral NP protein expression after 24 hrs by DAPI staining based fluorescence microscopic method; format: functional, organism-based; settings: A/Puerto Rico/8/1934(H1N1)
# How it was run: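 MDCK cells infected at MOI 0.01 for 1 h, then given increasing concentrations for 24 h. Fixed in 4% paraformaldehyde and blocked with 3% BSA. Stained with anti-NP (1:200, overnight, 4 °C), then FITC secondary (4 h, RT); DAPI nuclear stain; fluorescence microscopy.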
# Influenza A virus [10] = test: Antiviral activity against Influenza A virus (A/PR/8/34(H1N1)) infected in MDCK cells assessed as reduction in viral HA mRNA expression after 24 hrs by qRT-PCR method; format: functional, organism-based; settings: A/Puerto Rico/8/1934(H1N1)
# How it was run: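 Infected MDCK cells treated with a concentration series for 24 h. Total RNA reverse-transcribed; viral HA mRNA quantified by qRT-PCR with GAPDH as internal control. Triplicate, mean ± SD.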
# Influenza A virus [11] = test: Antiviral activity against Influenza A virus (A/PR/8/34(H1N1)) infected in MDCK cells assessed as reduction in viral NP protein expression after 24 hrs by Western blot method; format: functional, organism-based; settings: A/Puerto Rico/8/1934(H1N1)
# How it was run: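 MDCK monolayers infected with PR8 at MOI 0.01 for 1 h at 37 °C, then given serial dilutions. At 24 h, lysates equalised for protein and run on 10% SDS-PAGE. NP detected with anti-NP (1:1000) and HRP secondary, β-actin as loading control; ECL read-out.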
# Influenza A virus [12] = test: Antiviral activity against Influenza A virus (A/PR/8/34(H1N1)) infected in MDCK cells assessed as reduction in virus-induced cytopathic effect pretreated with virus for 30 mins followed by viral infection incubated for 30 mins and measured after 48 hrs by MTT assay; format: functional, organism-based; settings: A/Puerto Rico/8/1934(H1N1)
# How it was run: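 Preinfection: PR8 (MOI 0.01) mixed with compound for 30 min at 37 °C, then added to MDCK cells for 30 min. Medium replaced with fresh medium containing 1 μg/mL TPCK-trypsin. Viability by MTT after a further 48 h.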
# Influenza A virus [13] = test: Antiviral activity against Influenza A virus (A/PR/8/34(H1N1)) infected in MDCK cells assessed as reduction in virus-induced cytopathic effect treated post viral infection for 1 hr and measured after 48 hrs by MTT assay; format: functional, organism-based; settings: A/Puerto Rico/8/1934(H1N1)
# How it was run: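 Postinfection: infected MDCK cells given increasing concentrations for 1 h at 37 °C, then medium replaced. Viability by MTT after a further 48 h.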
# Influenza A virus [14] = test: Antiviral activity against Influenza A virus (A/PR/8/34(H1N1)) infected in MDCK cells assessed as reduction in virus-induced cytopathic effect co-treated with viral infection for 30 mins and measured after 48 hrs by MTT assay; format: functional, organism-based; settings: A/Puerto Rico/8/1934(H1N1)
# How it was run: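 Entire-infection: virus–compound mixture (PR8, MOI 0.01, 30 min at 37 °C) added to MDCK cells. Unabsorbed virus removed; fresh medium with 1 μg/mL TPCK-trypsin plus compound added. Viability by MTT after 48 h.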
# [15] = target: Hemagglutinin (Influenza A virus (A/Puerto Rico/8/1934(H1N1))) (UniProt P03452); test: Inhibition of Influenza A virus (A/PR/8/34(H1N1)) HA-mediated chicken erythrocytes hemagglutination preincubated for 30 mins followed by erythrocytes addition and measured for 1 hr
# How it was run: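 Twofold serial compound dilutions mixed with PR8 at different titres for 30 min at RT. 0.5% chicken erythrocytes added; read after 1 h at 37 °C. Virus diluent without compound as negative control, PBS as blank.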
# [16] = target: Neuraminidase (Influenza A virus (A/Puerto Rico/8/1934(H1N1))) (UniProt P03468); test: Inhibition of Influenza A virus (A/PR/8/34(H1N1)) NA assessed as reduction in viral particle release using 2-(4-methylumbelliferyl)-alpha-D-N-acetylneuraminic acid sodium as substrate preincubated for 30 mins followed by substrate addition and measured for 1 hr by fluorescence assay
# How it was run: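 PR8 in reaction buffer mixed with twofold-diluted compound for 30 min at 37 °C. 20 μM MUNANA substrate added for 1 h at 37 °C; stopped with 14 mM NaOH. 4-MU fluorescence read at ex 340/em 440 nm.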
# Influenza A virus [17] = test: Antiviral activity against Influenza A virus (A/PR/8/34(H1N1)) infected in MDCK cells assessed as reduction in viral NP production at 10 uM measured 10 hrs post infection by Western blot analysis; format: functional, organism-based; settings: Influenza A virus (A/Puerto Rico/8/1934(H1N1))
# How it was run: (§3)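 Compound added to PR8-infected MDCK cells at defined time points covering the first replication cycle. At 10 h postinfection, NP measured by Western blot and HA mRNA by quantitative RT-PCR.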
# Influenza A virus [18] = test: Antiviral activity against Influenza A virus (A/PR/8/34(H1N1)) infected in MDCK cells assessed as reduction in viral HA mRNA level at 10 uM measured 10 hrs post infection by qRT-PCR analysis; format: functional, organism-based; settings: Influenza A virus (A/Puerto Rico/8/1934(H1N1)); how it was run: as §3
# [19] = target: Polymerase basic protein 2 (Influenza A virus (strain A/Puerto Rico/8/1934 H1N1)) (UniProt P03428); test: Inhibition of fluorescently-labeled m7GTP binding to Influenza A virus RNA polymerase PB2 preincubated for 15 mins followed by m7GTP addition measured after 1 hr by HTRF assay
# How it was run: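 PB2 protein preincubated with compound at different concentrations for 15 min at RT. Premixed fluorescent probe (m7GTP cap analogue) added; HTRF read after 1 h. Three independent experiments, mean ± SD.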
# [20] = target: Polymerase basic protein 2 (Influenza A virus (strain A/Puerto Rico/8/1934 H1N1), UniProt P03428); test: Binding affinity to Influenza A virus RNA polymerase PB2 by SPR assay
# How it was run: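 PB2-cap protein (0.5 μM) immobilised on CM5 chip at pH 5.0. Compound injected at 7.8–125 nM for 180 s at 50 μL/min, 25 °C; chip regenerated with 50 mM NaOH. KD from fitted sensorgrams; reference compound included.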
# Sequence of Polymerase basic protein 2 (P03428 whole entry): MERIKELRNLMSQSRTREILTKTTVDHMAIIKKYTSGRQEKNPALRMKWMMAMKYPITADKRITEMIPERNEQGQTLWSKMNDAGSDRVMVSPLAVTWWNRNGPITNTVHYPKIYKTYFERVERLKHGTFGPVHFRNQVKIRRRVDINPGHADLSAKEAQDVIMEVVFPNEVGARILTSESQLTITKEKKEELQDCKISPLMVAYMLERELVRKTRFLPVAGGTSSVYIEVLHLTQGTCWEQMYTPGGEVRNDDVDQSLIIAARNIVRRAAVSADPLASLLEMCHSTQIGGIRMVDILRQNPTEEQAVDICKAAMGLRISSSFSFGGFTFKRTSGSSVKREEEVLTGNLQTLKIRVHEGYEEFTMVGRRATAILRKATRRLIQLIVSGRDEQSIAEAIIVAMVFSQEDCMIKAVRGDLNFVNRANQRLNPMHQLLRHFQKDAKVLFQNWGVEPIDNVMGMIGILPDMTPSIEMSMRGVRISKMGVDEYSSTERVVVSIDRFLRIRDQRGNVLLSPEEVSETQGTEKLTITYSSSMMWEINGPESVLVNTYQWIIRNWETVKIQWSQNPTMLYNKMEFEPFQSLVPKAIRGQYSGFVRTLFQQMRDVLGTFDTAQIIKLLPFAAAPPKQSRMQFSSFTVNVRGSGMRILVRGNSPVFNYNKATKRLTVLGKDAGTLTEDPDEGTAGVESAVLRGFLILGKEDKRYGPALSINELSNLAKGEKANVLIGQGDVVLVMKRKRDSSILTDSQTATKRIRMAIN
# Sequence of Hemagglutinin (Influenza A virus (A/Puerto Rico/8/1934(H1N1))) (P03452 whole entry): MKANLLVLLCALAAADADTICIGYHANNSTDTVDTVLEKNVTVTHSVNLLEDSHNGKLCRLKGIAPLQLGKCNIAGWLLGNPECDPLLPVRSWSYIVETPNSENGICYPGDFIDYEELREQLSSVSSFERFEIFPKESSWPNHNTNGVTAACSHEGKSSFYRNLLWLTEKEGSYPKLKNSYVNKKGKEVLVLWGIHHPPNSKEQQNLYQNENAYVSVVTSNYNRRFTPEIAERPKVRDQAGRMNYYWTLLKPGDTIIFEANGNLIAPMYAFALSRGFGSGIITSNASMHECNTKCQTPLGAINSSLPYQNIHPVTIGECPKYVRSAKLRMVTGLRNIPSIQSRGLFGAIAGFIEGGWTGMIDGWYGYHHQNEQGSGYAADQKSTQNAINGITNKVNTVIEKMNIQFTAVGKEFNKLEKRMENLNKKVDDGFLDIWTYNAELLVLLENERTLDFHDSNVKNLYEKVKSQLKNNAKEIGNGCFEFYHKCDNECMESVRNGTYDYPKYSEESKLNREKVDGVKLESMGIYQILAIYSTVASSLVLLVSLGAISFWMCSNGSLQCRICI
# Sequence of Neuraminidase (Influenza A virus (A/Puerto Rico/8/1934(H1N1))) (P03468 whole entry): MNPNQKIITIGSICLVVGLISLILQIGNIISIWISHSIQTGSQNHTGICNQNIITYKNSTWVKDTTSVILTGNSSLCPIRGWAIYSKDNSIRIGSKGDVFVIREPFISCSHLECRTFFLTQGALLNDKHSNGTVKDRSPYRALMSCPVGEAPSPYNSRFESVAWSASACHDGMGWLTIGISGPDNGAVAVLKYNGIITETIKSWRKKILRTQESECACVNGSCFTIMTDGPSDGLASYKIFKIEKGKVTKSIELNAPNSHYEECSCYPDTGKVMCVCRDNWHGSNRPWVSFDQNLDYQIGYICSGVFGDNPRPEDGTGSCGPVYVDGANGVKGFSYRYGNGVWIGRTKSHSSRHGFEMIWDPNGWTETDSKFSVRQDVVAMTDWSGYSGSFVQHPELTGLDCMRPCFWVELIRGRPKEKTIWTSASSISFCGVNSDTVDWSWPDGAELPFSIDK
# Sequence of Polymerase basic protein 2 (Influenza A virus (strain A/Puerto Rico/8/1934 H1N1)) (P03428 whole entry, looked up): as the sequence (P03428 whole entry) above
SMILES,inhibition [1],inhibition (Cynodon dactylon),inhibition (Arabidopsis thaliana),pIC50 (ACHN),pIC50 (786-0),pIC50 (OS-RC-2),pIC50 (HepG2),pIC50 (SGC-7901),MIC (Escherichia coli) [µg/mL],MIC (Staphylococcus aureus) [µg/mL],MIC [2] [µg/mL],MIC [3] [µg/mL],pIC50 (Influenza A virus [6]),pKd [20],also measured
CCC(CC)[C@H](NC(C)=O)[C@@H]1[C@H](O)[C@@H](C(=O)O)C[C@H]1NC(=N)N,inactive,–,–,–,–,–,–,–,–,–,–,–,–,–,–
CC/C=C1/C=CC(=O)[C@@H](O)[C@]12C(=O)N(OC)[C@@](C)(OC)[C@@H]2O,Active,inactive,inactive,< 4.30,< 4.30,< 4.30,< 4.30,< 4.30,> 100,> 100,> 100,> 100,5.80,7.11,pIC50 (Influenza A virus H3N2): 5.39; CC50 [4]: > 200 µM; pIC50 (Influenza A virus [5]): 5.26; pIC50 (Influenza A virus [7]): 5.77; Activity (Influenza A virus [8]): Dose-dependent effect; Activity (Influenza A virus [9]): Dose-dependent effect; Activity (Influenza A virus [10]): Dose-dependent effect; Activity (Influenza A virus [11]): Dose-dependent effect; Activity (Influenza A virus [12]): inactive; Activity (Influenza A virus [13]): Active; Activity (Influenza A virus [14]): Active; inhibition [15]: inactive; inhibition [16]: inactive; Activity (Influenza A virus [17]): Active; Activity (Influenza A virus [18]): Active; inhibition [19]: Dose-dependent effect
O=c1oc2cc(O)cc(O)c2c2ccccc12,–,–,–,–,–,–,–,–,–,–,–,–,–,5.44,–
C=C1[C@H](O)[C@@]2(C(=O)N1OC)/C(=C\CC)C=CC(=O)[C@H]2O,–,inactive,inactive,< 4.30,< 4.30,< 4.30,< 4.30,< 4.30,> 100,> 100,> 100,> 100,4.68,–,–
